The source made the active and inactive calls. No cut-off for these calls is given here.

From ChEMBL document CHEMBL1140495, “Neutral 5-substituted 4-anilinoquinazolines as potent, orally active inhibitors of erbB2 receptor tyrosine kinase” (Bioorg Med Chem Lett, 2007) come the findings set out here.

Series [1] addresses T1, Receptor tyrosine-protein kinase erbB-2 (Homo sapiens, UniProt P04626). The series can be described thus: Inhibition of Erb2 autophosphorylation by cellular clone 24 assay. In kind it is functional.
Series [2] in a line: Lipophilicity, log D of the compound. In kind it is physicochemical. The following applies: octanol/water.
In series [3] the target is T1, Receptor tyrosine-protein kinase erbB-2. The series can be described thus: Inhibition of ErbB2 kinase.
Series [4] has as its target Epidermal growth factor receptor (Homo sapiens, UniProt P00533).
For series [5], the system named is KB. Briefly: Effect on growth of human KB cells.
Series [6] can be described thus: Antiproliferative activity against BT474C cells. The series is classed as functional, cell-based. As to conditions: Homo sapiens.
Series [7] deals with KB. Briefly: Antiproliferative activity against human KB cells.
The test system of series [8] is LoVo. Briefly: Growth inhibition of LoVo cells xenografted in mouse at 50 mg/kg, po bid. Set-up: dose 50 mg/kg. The following applies: Homo sapiens. The series is classed as functional, organism-based. The procedure, abridged: (§1)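 LoVo xenografts in mice were dosed orally at 50 mg/kg b.i.d. Tumour growth and tumour phospho-EGFR were assessed.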
Series [9] addresses Proto-oncogene tyrosine-protein kinase Src (Homo sapiens, UniProt P12931). The series can be described thus: Inhibition of Src.
Series [10] has as its system BT474C. The series can be described thus: Antitumor activity against human BT474C cells xenografted mouse at 50 mg/kg, po qd for 21 days. The series is classed as functional, organism-based. Set-up: dose 50 mg/kg. (In general: In xenograft studies the graft and the host belong to different species.)
Series [11] relates to Mus musculus. The series can be described thus: Inhibition of phospho-EGFR in LoVo cells xenografted mouse at 50 mg/kg, po bid. Set-up: dose 50 mg/kg. The series is classed as functional, organism-based. The procedure, abridged: as §1
The subject of series [12] is Canis familiaris. Briefly: AUC (0 to 24 hrs) in Alderley Park Beagle dog at […], po. The following applies: in vivo. Set-up: time < 24 hr, route oral. In kind it is ADME, organism-based, Canis lupus familiaris, Plasma. The procedure, abridged:
(§2)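 Pharmacokinetics after intravenous dosing at 2 mg/kg and oral dosing at 5 mg/kg in immunocompetent female Alderley Park mice and in female Alderley Park rats. Male Alderley Park beagles received 50 mg iv and 250 mg p.o.; dog figures are means. AUC is AUC0-24 taken from the oral dose.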

Series [13] in a line: AUC (0 to 24 hrs) in Alderley Park rat at 5 mg/kg, po. As to conditions: plasma. In kind it is ADME, organism-based. The arrangement: time < 24 hr, dose 5 mg/kg, route oral. The procedure, abridged: as §2
For series [14], the system named is BT474C. The series can be described thus: Antitumor activity against human BT474C cells xenografted mouse at 50 mg/kg, po bid for 21 days. The series is classed as functional, organism-based. Set-up: dose 50 mg/kg.
In another series the test system is Rattus norvegicus. The series can be described thus: Inhibition of phospho-EGFR in LoVo cells xenografted rat at 300 mg/kg, po qd.
A short description of series [15]: Plasma concentration in mouse at 50 mg/kg, po in presence of 1-aminobenzotriazole after 4 hrs. In kind it is ADME, organism-based. Set-up: dose 50 mg/kg, route oral.
In series [16] the test system is Mus musculus. The series can be described thus: Inhibition of erbB2 phosphorylation in human BT474C cells xenografted mouse at 50 mg/kg, po bid for 21 days. In kind it is functional. As to conditions: 504 h.
Series [17] in a line: Plasma concentration in mouse at 50 mg/kg, po in presence of 1-aminobenzotriazole after 6 hrs. In kind it is ADME, organism-based. Set-up: dose 50 mg/kg, route oral.
Series [18] is described as follows: Volume of distribution at steady state in Alderley Park Beagle dog at 50 mg/kg, iv and […], po. The series is classed as ADME, organism-based, Canis lupus familiaris. As to conditions: in vivo, read-out: Vdss. The procedure, abridged:
as §2

Series [19] is described as follows: Clearance in Alderley Park rat at 2 mg/kg, iv and 5 mg/kg, po. The series is classed as ADME, organism-based. As to conditions: in vivo. The procedure, abridged:
as §2

The nature of series [20]: Volume of distribution at steady state in Alderley Park rat at 2 mg/kg, iv and 5 mg/kg, po. The series is classed as ADME, organism-based. As to conditions: in vivo, read-out: Vdss. The procedure, abridged:
as §2

Series [21] is described as follows: Plasma concentration in mouse at 50 mg/kg, po in presence of 1-aminobenzotriazole after 2 hrs. The series is classed as ADME, organism-based. The arrangement: dose 50 mg/kg, route oral.
The nature of series [22]: Plasma concentration in mouse at 50 mg/kg, po in presence of 1-aminobenzotriazole after 24 hrs. The series is classed as ADME, organism-based. The arrangement: dose 50 mg/kg, route oral.
In series [23] the test system is Mus musculus. The series can be described thus: Inhibition of erbB2 phosphorylation in human BT474C cells xenografted mouse at 50 mg/kg, po.
A short description of series [24]: Bioavailability in Alderley Park rat at 2 mg/kg, iv and 5 mg/kg, po. As to conditions: in vivo. In kind it is ADME, organism-based. The procedure, abridged:
as §2

Series [25] is described as follows: Plasma concentration in mouse at 50 mg/kg, po after 2 hrs. The series is classed as ADME, organism-based. The arrangement: dose 50 mg/kg, route oral. The procedure, abridged: (§3)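 Female mice were given a single oral dose of 50 mg/kg without ABT. Total plasma concentration was measured at 2, 4, 6, 16 and 24 h, and AUC was derived.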
Series [26] in a line: Plasma concentration in mouse at 50 mg/kg, po in presence of 1-aminobenzotriazole after 16 hrs. The series is classed as ADME, organism-based. Set-up: dose 50 mg/kg, route oral.
Series [27] deals with Vascular endothelial growth factor receptor 2 (Homo sapiens, UniProt P35968). Briefly: Inhibition of Kdr.
Chain of Vascular endothelial growth factor receptor 2 (P35968 whole entry): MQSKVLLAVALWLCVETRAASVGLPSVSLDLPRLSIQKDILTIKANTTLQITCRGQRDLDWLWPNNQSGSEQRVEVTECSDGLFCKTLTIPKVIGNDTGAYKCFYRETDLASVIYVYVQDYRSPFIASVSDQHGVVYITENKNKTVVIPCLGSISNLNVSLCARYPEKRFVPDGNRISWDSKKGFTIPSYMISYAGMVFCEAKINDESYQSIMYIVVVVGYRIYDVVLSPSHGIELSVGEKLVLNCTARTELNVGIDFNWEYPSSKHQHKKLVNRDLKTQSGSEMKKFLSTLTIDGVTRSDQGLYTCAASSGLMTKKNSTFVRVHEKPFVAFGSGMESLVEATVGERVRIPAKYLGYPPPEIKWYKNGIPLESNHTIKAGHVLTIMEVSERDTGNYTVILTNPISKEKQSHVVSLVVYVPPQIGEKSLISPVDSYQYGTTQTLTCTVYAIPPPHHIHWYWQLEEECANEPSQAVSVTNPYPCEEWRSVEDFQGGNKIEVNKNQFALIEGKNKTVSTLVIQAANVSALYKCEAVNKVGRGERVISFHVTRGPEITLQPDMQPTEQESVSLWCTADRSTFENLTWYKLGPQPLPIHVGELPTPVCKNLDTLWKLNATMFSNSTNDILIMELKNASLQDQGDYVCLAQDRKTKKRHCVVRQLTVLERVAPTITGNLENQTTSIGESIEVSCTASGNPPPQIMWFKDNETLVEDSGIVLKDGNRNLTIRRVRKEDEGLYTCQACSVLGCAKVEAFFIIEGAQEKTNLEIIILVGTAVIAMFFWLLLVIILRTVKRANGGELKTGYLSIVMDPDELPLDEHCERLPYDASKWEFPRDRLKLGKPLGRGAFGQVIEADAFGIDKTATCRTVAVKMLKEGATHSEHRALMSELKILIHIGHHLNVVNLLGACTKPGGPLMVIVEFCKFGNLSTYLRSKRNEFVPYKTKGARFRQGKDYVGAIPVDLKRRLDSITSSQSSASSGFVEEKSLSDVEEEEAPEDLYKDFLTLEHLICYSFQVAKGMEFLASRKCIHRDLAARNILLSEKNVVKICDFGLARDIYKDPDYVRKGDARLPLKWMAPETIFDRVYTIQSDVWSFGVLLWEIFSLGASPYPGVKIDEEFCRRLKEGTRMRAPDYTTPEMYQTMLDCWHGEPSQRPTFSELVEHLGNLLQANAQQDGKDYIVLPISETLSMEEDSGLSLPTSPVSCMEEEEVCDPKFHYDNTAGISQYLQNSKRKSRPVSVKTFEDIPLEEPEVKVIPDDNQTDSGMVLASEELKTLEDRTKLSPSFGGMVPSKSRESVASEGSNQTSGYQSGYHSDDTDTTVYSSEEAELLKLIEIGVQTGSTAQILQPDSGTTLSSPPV
Series [28] deals with Canis familiaris. Briefly: Bioavailability in Alderley Park Beagle dog at 50 mg/kg, iv and […], po. In kind it is ADME, organism-based, Canis lupus familiaris. As to conditions: in vivo. The procedure, abridged:
as §2

Series [29] can be described thus: AUC in mouse at 50 mg/kg, po in presence of 1-aminobenzotriazole. In kind it is ADME, organism-based. The arrangement: dose 50 mg/kg, route oral. The following applies: plasma.
Series [30] in a line: Volume of distribution at steady state in Alderley Park mouse at 2 mg/kg, iv and 5 mg/kg, po. The following applies: in vivo, read-out: Vdss. In kind it is ADME, organism-based. The procedure, abridged:
as §2

Series [31] concerns Mus musculus. The series can be described thus: AUC (0 to 24 hrs) in Alderley Park mouse at 5 mg/kg, po. The series is classed as ADME, organism-based, Plasma. Set-up: time < 24 hr, dose 5 mg/kg, route oral. The following applies: in vivo. The procedure, abridged: as §2
Series [32] has as its system LoVo. Briefly: Growth inhibition of LoVo cells xenografted in rat at 300 mg/kg, po qd. The following applies: Homo sapiens.
In series [33] the test system is Mus musculus. Briefly: AUC in mouse at 50 mg/kg, po. In kind it is ADME, organism-based, Plasma. The arrangement: dose 50 mg/kg, route oral. As to conditions: in vivo. The procedure, abridged:
as §3

Series [34] concerns Mus musculus. Briefly: Bioavailability in Alderley Park mouse at 2 mg/kg, iv and 5 mg/kg, po. In kind it is ADME, organism-based. As to conditions: in vivo. The procedure, abridged: as §2
For a further series, the system named is Phospholipidosis. The series can be described thus: In vivo phospholipidosis in rat after 14 days at 600 mg/kg dose q.d. In kind it is ADME, organism-based. The following applies: 336 h. Set-up: dose 600 mg/kg. The procedure, abridged:
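Rat toxicology study lasting 14 days with once-daily dosing at up to 600 mg/kg, examined for phospholipidosis.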

T1 sequence (P04626 whole entry): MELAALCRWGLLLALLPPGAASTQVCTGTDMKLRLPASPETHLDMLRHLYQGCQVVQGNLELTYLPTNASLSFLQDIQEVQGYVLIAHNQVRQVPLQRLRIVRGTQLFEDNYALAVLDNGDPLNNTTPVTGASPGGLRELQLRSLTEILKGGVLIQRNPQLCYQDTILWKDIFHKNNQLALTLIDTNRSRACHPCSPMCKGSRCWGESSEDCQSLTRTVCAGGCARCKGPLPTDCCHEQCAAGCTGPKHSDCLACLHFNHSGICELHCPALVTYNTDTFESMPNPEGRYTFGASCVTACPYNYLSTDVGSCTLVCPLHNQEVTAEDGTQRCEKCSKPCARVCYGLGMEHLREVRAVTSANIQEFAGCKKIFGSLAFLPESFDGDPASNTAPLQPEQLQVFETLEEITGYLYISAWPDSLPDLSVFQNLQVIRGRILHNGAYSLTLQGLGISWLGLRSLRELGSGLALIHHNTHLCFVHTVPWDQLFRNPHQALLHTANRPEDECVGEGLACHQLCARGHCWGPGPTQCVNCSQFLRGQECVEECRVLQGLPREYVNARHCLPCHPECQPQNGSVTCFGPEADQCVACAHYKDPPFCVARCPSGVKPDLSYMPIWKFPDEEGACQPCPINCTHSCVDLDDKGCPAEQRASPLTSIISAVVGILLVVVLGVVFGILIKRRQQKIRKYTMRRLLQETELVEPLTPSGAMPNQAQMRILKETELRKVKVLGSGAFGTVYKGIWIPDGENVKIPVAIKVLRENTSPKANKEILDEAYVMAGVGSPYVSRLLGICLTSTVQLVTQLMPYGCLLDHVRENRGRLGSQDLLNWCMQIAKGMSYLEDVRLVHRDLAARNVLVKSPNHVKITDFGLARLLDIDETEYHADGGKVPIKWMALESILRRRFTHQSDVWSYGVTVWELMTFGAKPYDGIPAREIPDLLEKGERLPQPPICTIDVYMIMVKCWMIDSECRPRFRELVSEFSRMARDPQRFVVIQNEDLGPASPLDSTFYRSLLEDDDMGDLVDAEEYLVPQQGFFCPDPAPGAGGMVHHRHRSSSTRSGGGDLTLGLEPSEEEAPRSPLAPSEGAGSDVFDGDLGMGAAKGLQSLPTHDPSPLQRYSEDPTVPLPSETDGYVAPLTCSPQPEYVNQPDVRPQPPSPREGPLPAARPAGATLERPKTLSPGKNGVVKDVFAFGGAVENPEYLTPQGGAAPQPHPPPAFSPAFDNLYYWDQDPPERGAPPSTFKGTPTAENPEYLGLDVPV
Chain of Epidermal growth factor receptor (P00533 whole entry): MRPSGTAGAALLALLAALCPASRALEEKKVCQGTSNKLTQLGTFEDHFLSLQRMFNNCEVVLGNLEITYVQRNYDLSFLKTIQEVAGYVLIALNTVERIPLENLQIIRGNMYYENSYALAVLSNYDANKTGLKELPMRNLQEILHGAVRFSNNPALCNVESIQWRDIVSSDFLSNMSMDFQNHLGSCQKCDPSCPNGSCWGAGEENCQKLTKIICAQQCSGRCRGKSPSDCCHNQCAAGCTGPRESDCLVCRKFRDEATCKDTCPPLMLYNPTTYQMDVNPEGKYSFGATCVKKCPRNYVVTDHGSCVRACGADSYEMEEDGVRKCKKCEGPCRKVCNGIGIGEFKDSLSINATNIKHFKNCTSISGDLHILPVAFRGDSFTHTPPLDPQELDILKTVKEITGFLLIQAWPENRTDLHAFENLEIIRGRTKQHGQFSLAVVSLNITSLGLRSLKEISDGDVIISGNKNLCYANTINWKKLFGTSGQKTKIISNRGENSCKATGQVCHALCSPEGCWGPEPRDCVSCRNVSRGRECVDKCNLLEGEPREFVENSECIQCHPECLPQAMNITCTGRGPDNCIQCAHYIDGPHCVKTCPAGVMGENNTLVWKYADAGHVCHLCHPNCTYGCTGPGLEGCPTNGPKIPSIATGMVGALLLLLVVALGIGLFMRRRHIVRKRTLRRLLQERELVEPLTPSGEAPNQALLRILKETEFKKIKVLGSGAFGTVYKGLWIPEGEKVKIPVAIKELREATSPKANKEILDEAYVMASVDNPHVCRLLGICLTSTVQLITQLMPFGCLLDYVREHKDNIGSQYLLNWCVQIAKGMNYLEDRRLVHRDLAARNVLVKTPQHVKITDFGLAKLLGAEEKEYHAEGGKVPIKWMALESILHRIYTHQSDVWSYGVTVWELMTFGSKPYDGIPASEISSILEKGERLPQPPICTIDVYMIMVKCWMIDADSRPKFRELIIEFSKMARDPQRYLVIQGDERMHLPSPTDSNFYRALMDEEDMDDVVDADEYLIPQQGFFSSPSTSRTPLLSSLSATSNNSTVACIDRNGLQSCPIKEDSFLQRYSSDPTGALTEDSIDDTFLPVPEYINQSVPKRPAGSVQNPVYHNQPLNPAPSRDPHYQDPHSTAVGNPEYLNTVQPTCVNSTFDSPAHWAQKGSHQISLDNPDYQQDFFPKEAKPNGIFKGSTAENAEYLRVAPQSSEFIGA
Chain of Proto-oncogene tyrosine-protein kinase Src (P12931 2-536 limits assumed): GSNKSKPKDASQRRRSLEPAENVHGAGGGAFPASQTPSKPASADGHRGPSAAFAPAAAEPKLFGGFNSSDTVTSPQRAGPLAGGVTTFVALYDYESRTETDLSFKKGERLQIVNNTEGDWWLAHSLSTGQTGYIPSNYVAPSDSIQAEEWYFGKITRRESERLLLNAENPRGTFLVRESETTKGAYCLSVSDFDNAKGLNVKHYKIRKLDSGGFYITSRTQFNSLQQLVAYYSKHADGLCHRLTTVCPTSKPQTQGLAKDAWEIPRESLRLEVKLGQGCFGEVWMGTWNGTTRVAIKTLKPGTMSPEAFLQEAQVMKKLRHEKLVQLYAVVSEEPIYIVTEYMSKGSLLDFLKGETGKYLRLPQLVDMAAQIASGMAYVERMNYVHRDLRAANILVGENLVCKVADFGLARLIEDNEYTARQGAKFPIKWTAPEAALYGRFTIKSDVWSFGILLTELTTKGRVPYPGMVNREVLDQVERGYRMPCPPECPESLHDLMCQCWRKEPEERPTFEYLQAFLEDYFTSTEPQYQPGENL

As to `O=C(CO)N1CCC[C@@H]1COc1cccc2ncnc(Nc3ccc(OCc4ccccn4)c(Cl)c3)c12`, the IC50 – broadly, the concentration needed to halve the response being measured – in [1] is 147 nM; in series [3] it was less than 2 nM; in series [4], 97 nM. Also, in series [2], the log distribution coefficient (logD) – broadly, lipophilicity at a set pH, counting ionised and neutral species – stood at 3.
Turning to `C[C@H](CN(C)C(=O)CO)Oc1cccc2ncnc(Nc3ccc(OCc4ccccn4)c(Cl)c3)c12`, the IC50 is 6940 nM in the series on KB [5]; 11 nM in series [1]; less than 2 nM in [3]; 34 nM in series [6]; 141 nM in the series on KB [7]; 2 nM in [4]. Besides, in series [2], the logD was determined as 3.
For `C[C@@H](CN(C)C(=O)CO)Oc1cccc2ncnc(Nc3ccc(OCc4ccccn4)c(Cl)c3)c12`, the 50% inhibitory concentration (IC50) in series [1] is 291 nM; in series [3] it was 22 nM; in series [4], 191 nM. This compound came in with a logD in [2] of 3.
In the case of `C[C@@H](COc1cccc2ncnc(Nc3ccc(OCc4ccccn4)c(Cl)c3)c12)N(C)C(=O)CO`, the IC50 was 131 nM in series [1], 19 nM in series [3] and 2580 nM in series [4]. Besides, the logD in series [2] turned out to be 3.
On the same counts, the results for `O=C(CO)N1CCC[C@H]1COc1cccc2ncnc(Nc3ccc(OCc4ccccn4)c(Cl)c3)c12` are 259 nM, 2 nM, 327 nM and 3.
On the same counts, the results for `C[C@H](COc1cccc2ncnc(Nc3ccc(OCc4ccccn4)c(Cl)c3)c12)N(C)C(=O)CO` are 11 nM, less than 2 nM, 3 nM and 3.
Take `CN(CCOc1cccc2ncnc(Nc3ccc(OCc4ccccn4)c(Cl)c3)c12)C(=O)CO`: the outcome in the series on LoVo [8], with Mus musculus [11], in the series with Rattus norvegicus and in the series on LoVo [32] was inactive. Moreover, the half-inhibitory concentration (IC50) is more than 1000 nM in series [9]; 8140 nM with KB [5]; 43 nM in [1]; 4 nM in series [3]; 130 nM in series [6]; 621 nM in the series with KB [7]. In addition, the concentration for half-maximal inhibition (IC50) in series [27] was more than 1000 nM; in [4], 35 nM. The outcome in the series on BT474C [10] and in the series on BT474C [14] was Active. The area under the curve (AUC) (as a rule, concentration integrated over time) in the series on Canis familiaris [12] was determined as 32 µM·h; in [29], 99 µM·h; with Mus musculus [31], 0.02 µM·h; with Mus musculus [33], 0.89 µM·h. The AUC(0-t) (in general, exposure summed from dosing to a finite time, without extrapolation to infinity) at 24 h in series [13] was 5.5 µM·h. Besides, in series [15], the concentration at 4 h was determined as 13.8 µM. Also, the inhibition in vivo at 50 mg/kg in the series with Mus musculus [16] and with Mus musculus [23] was 70% each time. Besides, in series [17], the concentration at 6 h amounted to 6.3 µM. The figures for the Vd in series [18], in [20] and in series [30] were 1 L/kg, 0.9 L/kg and 0.7 L/kg, respectively. The clearance in series [19] is 10 mL/min/kg. Moreover, the log distribution coefficient (logD) in series [2] worked out at 3. For the same compound, the values for the concentration at 2 h in series [21] and in series [25] were 16.5 µM and 0.35 µM, respectively. In series [22], the concentration at 24 h came out at 0.007 µM. Moreover, the bioavailability (usually dose-corrected exposure relative to a reference, in per cent) in [24] came to 32%. For the same compound, in series [26], the concentration at 16 h came out at 0.026 µM. For the same compound, the F in the series on Canis familiaris [28] is listed as 51%; in the series on Mus musculus [34], 4%. Besides, the Phospholipidosis result with Phospholipidosis is “Not Active”.
